# Reference: ChEMBL document CHEMBL1135254, “Novel N-[1-(1-substituted 4-piperidinylmethyl)-4-piperidinyl]benzamides as potent colonic prokinetic agents” (Bioorg Med Chem Lett, 2002)
# Columns and labels:
# [1] = biological target: 5-hydroxytryptamine receptor 4 (Cavia porcellus, UniProt O70528); experiment: Inhibitory activity against 5-hydroxytryptamine 4 receptor of guinea pig striatum using [3H]GR-113808 as radioligand; type: tissue-based
# Canis familiaris [2] = experiment: Gastrointestinal motility was reported after intravenous administration at a dose 1 mg/kg to dogs in stomach; type: functional, Canis lupus familiaris
# How it was run: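 Contractions were recorded by force transducers implanted on the gastric antrum and analyzed by computer. The motor index is the area between the contraction wave and baseline, i.e. amplitude (voltage) × time in min over a fixed period. The index for the 30 min after dosing is expressed as a percentage of that for the 30 min before.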
# Canis familiaris [3] = experiment: Gastrointestinal motility was reported after intravenous administration at a dose 1 mg/kg to dogs as induction number of GMC (gaint migrating contractions); type: functional, Canis lupus familiaris
# How it was run: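 Colonic contractions were recorded by a force transducer implanted on the ascending colon and analyzed by computer. Colonic motility is expressed as the number of giant migrating contractions induced after dosing.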
# Mus musculus = organism: Mus musculus; experiment: Dose at which the compound induced fecal excretion in mice; type: organism-based, Feces; settings: in vivo
# How it was run: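 Unfasted mice were dosed subcutaneously, and fecal excretion was the read-out.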
# Sequence of 5-hydroxytryptamine receptor 4 (O70528 whole entry): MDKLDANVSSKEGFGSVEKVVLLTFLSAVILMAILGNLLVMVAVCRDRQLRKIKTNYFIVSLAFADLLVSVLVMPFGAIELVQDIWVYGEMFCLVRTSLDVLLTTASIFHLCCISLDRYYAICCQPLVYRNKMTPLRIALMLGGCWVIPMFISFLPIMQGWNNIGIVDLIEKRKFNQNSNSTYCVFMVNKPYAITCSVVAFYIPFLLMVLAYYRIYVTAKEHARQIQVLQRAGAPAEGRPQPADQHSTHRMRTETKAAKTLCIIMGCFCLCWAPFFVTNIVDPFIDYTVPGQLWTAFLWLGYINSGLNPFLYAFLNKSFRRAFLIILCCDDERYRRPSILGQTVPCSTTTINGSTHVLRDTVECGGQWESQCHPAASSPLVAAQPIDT
Compound,IC50 [1] [nM],Dose (Mus musculus) [mg/kg],"Gastric motor index, % of pre-dose (Canis familiaris [2]) [%]",Induction number (Canis familiaris [3])
COc1cc(N)c(Cl)cc1C(=O)NC1CCN(CC2CCN(CCCNS(C)(=O)=O)CC2)CC1,21.1,,151,2
COc1cc(N)c(Cl)cc1C(=O)NC1CCN(CC2CCN(CCN)CC2)CC1,14.3,,127,
COc1cc(N)c(Cl)cc1C(=O)NC1CCN(C(=O)C2CCN(C(=O)CCCN)CC2)CC1,425,,132,2
COc1cc(N)c(Cl)cc1C(=O)NC1CCN(CC2CCN(CCCN)CC2)CC1,13.4,,151,7
CCOc1cc(N)c(Cl)cc1C(=O)NCC1CN(Cc2ccc(F)cc2)CCO1 (stereo not drawn) [MOSAPRIDE],113,,188,
COc1cc(N)c(Cl)cc1C(=O)NC1CCN(CC2CCN(CC(C)CN)CC2)CC1 (stereo not drawn),14.3,,177,1
COc1cc(N)c(Cl)cc1C(=O)NCC(O)CN1CCC(CN2CCC(N)CC2)CC1 (stereo not drawn),40.6,,,
COc1cc(N)c(Cl)cc1C(=O)NC1CCN(CC2CCN(CC(O)CN)CC2)CC1 (stereo not drawn),14.4,,121,
COc1cc(N)c(Cl)cc1C(=O)NC1CCN(CC2CCN(CCCCCN)CC2)CC1,11.2,,194,4

# Now those with a lower IC50 [1], led by results:
IC50 [1] [nM],Dose (Mus musculus) [mg/kg],Compound,"Gastric motor index, % of pre-dose (Canis familiaris [2]) [%]",Induction number (Canis familiaris [3])
9.5,,COc1cc(N)c(Cl)cc1C(=O)NC1CCN(CC2CCN(C(=O)CCN)CC2)CC1,107,3
9.3,,COc1cc(N)c(Cl)cc1C(=O)NC1CCN(CC2CCN(C(=O)CN)CC2)CC1,165,5
6.47,> 1,COc1cc(N)c(Cl)cc1C(=O)NC1CCN(CC2CCN(CCCCN)CC2)CC1,148,6
5.08,,COc1cc(N)c(Cl)cc1C(=O)NC1CCN(CC2CCN(C(=O)C(C)CN)CC2)CC1 (stereo not drawn),121,
5.06,,COc1cc(N)c(Cl)cc1C(=O)NC1CCN(CC2CCN(C(=O)C(C)N)CC2)CC1 (stereo not drawn),127,
3.99,,COc1cc(N)c(Cl)cc1C(=O)NC1CCN(CC2CCN(C(=O)CCCN)CC2)CC1,130,5
3.91,,COc1cc(N)c(Cl)cc1C(=O)NC1CCN(CC2CCN(C(=O)CCCCN)CC2)CC1,112,
2.6,,COc1cc(N)c(Cl)cc1C(=O)NC1CCN(CC2CCN(C(=O)C(C)(C)N)CC2)CC1,112,
2.57,,CCCC(N)C(=O)N1CCC(CN2CCC(NC(=O)c3cc(Cl)c(N)cc3OC)CC2)CC1 (stereo not drawn),117,1
2.53,,COc1cc(N)c(Cl)cc1C(=O)NC1CCN(CC2CCN(C(=O)C(N)C(C)C)CC2)CC1 (stereo not drawn),147,
